ChEMBL document CHEMBL1130160 (J Med Chem, 1997)

How the values were obtained:
Rattus norvegicus [1] = experiment: Dose required to reduce serum cholesterol by 50% relative to OVX controls was determined (in vivo); format: functional
Outline: (§1)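 OVX Sprague–Dawley rats (75 days old), 5–6 per group, dosed once daily by oral gavage for 4 consecutive days, starting 14 days after ovariectomy. Vehicle was 20% β-hydroxycyclodextrin at 1 mL/kg, or 1.5% carboxymethylcellulose in some cases. Rats were fasted after the last dose and bled by cardiac puncture next morning.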

Rattus norvegicus [2] = experiment: Percent decrease in serum cholesterol relative to OVX control at 0.1 mg/kg in rat was determined (in vivo); format: functional; outline: as §1
Rattus norvegicus [3] = experiment: Percent decrease in serum cholesterol relative to OVX control at 1 mg/kg in rat; format: functional; outline: as §1
Rattus norvegicus [4] = experiment: Percent decrease in serum cholesterol relative to OVX control at 10 mg/kg in rat was determined (in vivo); format: functional; outline: as §1
Rattus norvegicus [5] = experiment: Minimum effective dose at which significant increase in uterine eosinophil peroxidase (EPO) activity in rat was determined (in vivo); format: functional; details: read-out: MED
Rattus norvegicus [6] = experiment: Minimum effective dose at which significant increase in uterine weight/body weight in rat was determined (in vivo); format: functional; details: read-out: MED
Outline: (§2)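 In 75-day OVX Sprague–Dawley rats dosed orally for 4 days, beginning 2 weeks post-ovariectomy with 5–6 rats per group, whole uteri were weighed the morning after fasting. MED is the lowest dose giving a significant (p≤0.05) rise in uterine weight/body weight, expressed as % increase over OVX controls ±SE.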

Rattus norvegicus [7] = experiment: Minimum effective dose at which significant increase in uterine weight/body weight in rat was determined (in vivo); expressed as % increase relative to ovariectomized (OVX) controls; format: functional; outline: as §2
Estrogen receptor = Estrogen receptor (Homo sapiens, UniProt Q92731+P03372); details: mcf7

| SMILES | ED50 (Rattus norvegicus [1]) [mg/kg] | Decrease (Rattus norvegicus [2]) [%] | Decrease (Rattus norvegicus [3]) [%] | Decrease (Rattus norvegicus [4]) [%] | minimal effective dose (Rattus norvegicus [5]) [mg/kg] | minimal effective dose (Rattus norvegicus [6]) [mg/kg] | Increase (Rattus norvegicus [7]) [%] | IC50 (Estrogen receptor) [nM] |
| --- | --- | --- | --- | --- | --- | --- | --- | --- |
| Cl.O=C(c1ccc(OCCN2CCCCC2)cc1)c1c(-c2ccc(F)cc2)sc2cc(O)ccc12 | 1.4 | 20.6 | 46 | 71.9 | > 10 | 1 | 50.2 | 2.3 |
| Cc1cc2c(C(=O)c3ccc(OCCN4CCCCC4)cc3)c(-c3ccc(O)cc3)sc2c(C)c1O | – | – | – | – | – | – | – | 500 |
| O=C(c1ccc(OCCN2CCCCC2)cc1)c1c(-c2ccccc2O)sc2cc(O)ccc12 | > 10 | 7.8 | – | – | > 10 | > 10 | – | 10 |
| COc1ccc2c(C(=O)c3ccc(OCCN4CCCCC4)cc3)c(-c3ccc(O)cc3)sc2c1 | < 0.1 | 54.8 | 64.5 | 50 | > 10 | 1 | 33.5 | 250 |
| O=C(c1ccc(OCCN2CCCCC2)cc1)c1c(-c2ccc([N+](=O)[O-])cc2)sc2cc(O)ccc12 | – | – | – | – | – | – | – | 500 |
| O=C(c1ccc(OCCN2CCCCC2)cc1)c1c(-c2ccc(O)c(Cl)c2)sc2cc(O)ccc12 | 1.2 | – | 52.7 | – | > 10 | 10 | 30.3 | 2.3 |
| O=C(c1ccc(OCCN2CCCCC2)cc1)c1c(-c2ccc(O)cc2)sc2cc(O)c(O)cc12 | – | – | – | – | – | – | – | 400 |
| CC/C(=C(\c1ccccc1)c1ccc(OCCN(C)C)cc1)c1ccccc1 [TAMOXIFEN] | 0.2 | 39.2 | 71.1 | 67 | 0.1 | 0.1 | 62.4 | – |
| COc1ccc(-c2sc3cc(OC)ccc3c2C(=O)c2ccc(OCCN3CCCCC3)cc2)cc1.Cl | < 0.1 | 62.2 | 78 | 68.5 | > 10 | 0.1 | 57.3 | 300 |
| O=C(c1ccc(OCCN2CCCCC2)cc1)c1c(-c2ccc(O)cc2)sc2c(O)cccc12 | – | -6.1 | -11.7 | -3.4 | > 10 | 10 | 43.5 | 300 |
| O=C(c1ccc(OCCN2CCCCC2)cc1)c1c(-c2ccc(O)cc2)sc2ccc(O)cc12 | – | 10.4 | 3.7 | 22.6 | > 10 | > 10 | – | 100 |
| Cc1ccccc1-c1sc2cc(O)ccc2c1C(=O)c1ccc(OCCN2CCCCC2)cc1 | > 10 | – | – | – | > 10 | 10 | – | 0.7 |
| COc1ccc(-c2sc3ccccc3c2C(=O)c2ccc(OCCN3CCCCC3)cc2)cc1.O=C(O)CC(O)(CC(=O)O)C(=O)O | – | – | – | – | – | – | – | 100 |
| C#Cc1ccc(-c2sc3cc(O)ccc3c2C(=O)c2ccc(OCCN3CCCCC3)cc2)cc1 | > 10 | 9.1 | 32.7 | 35.8 | > 10 | > 10 | – | – |
| C#Cc1ccc2c(C(=O)c3ccc(OCCN4CCCCC4)cc3)c(-c3ccc(O)cc3)sc2c1 | 0.5 | 39.4 | 58.7 | 65.8 | > 10 | 1 | 27.8 | – |
| Cc1cc(-c2sc3cc(O)ccc3c2C(=O)c2ccc(OCCN3CCCCC3)cc2)ccc1O | 1 | 28.4 | 73.9 | – | > 10 | > 10 | – | 1 |
| COc1ccc2c(C(=O)c3ccc(OCCN4CCCCC4)cc3)c(-c3ccc(CO)cc3)sc2c1 | – | – | – | – | – | – | – | 600 |

| SMILES | ED50 (Rattus norvegicus [1]) [mg/kg] | Decrease (Rattus norvegicus [2]) [%] | Decrease (Rattus norvegicus [3]) [%] | Decrease (Rattus norvegicus [4]) [%] | minimal effective dose (Rattus norvegicus [5]) [mg/kg] | minimal effective dose (Rattus norvegicus [6]) [mg/kg] | Increase (Rattus norvegicus [7]) [%] | IC50 (Estrogen receptor) [nM] |
| --- | --- | --- | --- | --- | --- | --- | --- | --- |
| COc1ccc2c(C(=O)c3ccc(OCCN4CCCCC4)cc3)c(-c3ccc4c(c3)OCO4)sc2c1 | – | – | – | – | – | – | – | 500 |
| COc1ccc(-c2sc3cc(O)ccc3c2C(=O)c2ccc(OCCN3CCCCC3)cc2)cc1 | < 0.1 | 65.2 | 75.6 | 72.6 | > 10 | > 10 | – | 1000 |
| Cc1cc(O)ccc1-c1sc2cc(O)ccc2c1C(=O)c1ccc(OCCN2CCCCC2)cc1 | 0.4 | – | – | – | > 10 | 0.1 | – | 2 |
| O=C(c1ccc(OCCN2CCCCC2)cc1)c1c(-c2ccc(O)cc2)sc2cc(O)cc(O)c12 | – | – | – | – | – | – | – | 350 |
| O=C(c1ccc(OCCN2CCCCC2)cc1)c1c(-c2ccc3ccccc3c2)sc2cc(O)ccc12 | 0.2 | – | – | – | 0.1 | 0.1 | – | 80 |
| O=C(c1ccc(OCCN2CCCCC2)cc1)c1c(-c2ccc(O)cc2)sc2cc(O)c(F)cc12 | > 10 | 4.6 | 4.1 | 31.6 | > 10 | > 10 | – | 3 |
| COc1ccc(-c2sc3c(OC)c(OC)c(OC)cc3c2C(=O)c2ccc(OCCN3CCCCC3)cc2)cc1.Cl | – | – | – | – | – | – | – | 350 |
| COc1cc(O)ccc1-c1sc2cc(O)ccc2c1C(=O)c1ccc(OCCN2CCCCC2)cc1 | < 0.1 | – | 79 | – | 1 | 0.1 | – | 2 |
| NC(=O)c1ccc(-c2sc3cc(O)ccc3c2C(=O)c2ccc(OCCN3CCCCC3)cc2)cc1 | – | -3.2 | -21.3 | 10 | > 10 | > 10 | – | – |
| Cc1c(O)cc(C)c2c(C(=O)c3ccc(OCCN4CCCCC4)cc3)c(-c3ccc(O)cc3)sc12 | – | – | – | – | – | – | – | 100 |
| O=C(O)c1ccc(-c2sc3cc(O)ccc3c2C(=O)c2ccc(OCCN3CCCCC3)cc2)cc1 | – | 3.1 | -8.8 | 24.6 | > 10 | > 10 | – | – |
| O=C(c1ccc(OCCN2CCCCC2)cc1)c1c(-c2ccc(O)cc2)sc2cc(O)c3ccccc3c12 | – | – | – | – | – | – | – | 500 |
| COc1ccc2c(C(=O)c3ccc(OCCN4CCCCC4)cc3)c(-c3ccccc3)sc2c1 | – | – | – | – | – | – | – | > 1000 |
| O=C(c1ccc(OCCN2CCCCC2)cc1)c1c(-c2cccc(F)c2)sc2cc(O)ccc12 | 1 | – | 62 | – | > 10 | 0.1 | – | 2.5 |
| Cc1cc2c(C(=O)c3ccc(OCCN4CCCCC4)cc3)c(-c3ccc(O)cc3)sc2cc1O | 5.4 | -4.3 | 42.2 | 43.7 | > 10 | > 10 | – | – |
| O=C(c1ccc(OCCN2CCCCC2)cc1)c1c(-c2ccc(O)cc2)sc2cccc(O)c12 | > 10 | 29.6 | 18 | 31.8 | > 10 | > 10 | – | 190 |
